pIC50: −log10 of the molar value. Active and inactive are the calls of the source. No cut-off for these calls is given here.
What was measured:
[1] = test system: HL-60; assay: Induction of NO production in human HL60 cells at 1 uM after 24 hrs using DAF-2DA fluorescent dye based flow cytometric analysis; format: functional, cell-based
How it was run: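 HL-60 cells (1 x 10^5 per 1.5 mL) preloaded 30 min with 10 µM DAF-2-DA before treatment. After 24 h exposure, cells were washed and read by flow cytometry in FL-1 as NO-positive population. Mean ± SD of three independent experiments.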

[2] = test system: SiHa; assay: Growth inhibition of human SiHa cells at 10 uM by sulforhodamine B assay; format: functional; conditions: read-out: GI
How it was run: (§1)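 Single-dose 10 µM screen by sulforhodamine B assay, reported as percent inhibition of cell proliferation. Cells grown in medium with 10% heat-inactivated FBS at 37 °C, 5% CO2, and treated at about 70% confluence or in log phase. Compounds dissolved in DMSO; controls received vehicle (<0.5% v/v).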

[3] = test system: SK-N-SH; assay: Growth inhibition of human SK-N-SH cells at 10 uM by sulforhodamine B assay; format: functional; conditions: read-out: GI; how it was run: as §1
[4] = test system: HL-60; assay: Inhibition of Bcl-2 expression in human HL60 cells at 1 uM after 24 hrs by Western blotting; format: functional, cell-based
How it was run: (§2)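 HL-60 cells treated 24 h and lysed in RIPA buffer on ice; protein measured by Bradford against a BSA standard. 50 µg resolved by SDS-PAGE and transferred to PVDF, blocked in 5% milk/TBST, then primary antibodies 1:1000 for 2 h and HRP secondary 1:1000 for 1 h. ECL detection with β-actin as loading control; bands quantified by densitometry.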

[5] = test system: HL-60; assay: Induction of apoptosis in human HL60 cells assessed as DNA ladder formation at 1 uM after 24 hrs by agarose gel electrophoresis; format: functional, cell-based
How it was run: (§3)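 Cells treated 24 h, then 2 x 10^6 cells lysed (Triton X-100 buffer, pH 8.0) with RNase at 37 °C for 90 min and proteinase-K at 50 °C for 1 h. DNA phenol/chloroform-extracted and ethanol-precipitated, then run on 1.8% agarose at 50 V for 1.5 h in TAE. Ladders viewed under UV.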

[6] = test system: HL-60; assay: Cell cycle arrest in human HL60 cells assessed as accumulation at sub-G0 phase measuring DNA damage at 1 uM after 24 hrs using propidium iodide staining by flow cytometry (reference value: 1%); format: functional
How it was run: (§4)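 HL-60 cells (1 x 10^5 per 1.5 mL) treated 24 h, then fixed in 70% cold ethanol at −20 °C overnight. RNase digestion (400 µg/ml) at 37 °C for 45 min, then propidium iodide (10 µg/ml) for 30 min. Flow cytometry on 10,000 events, FL2-A vs FL2-W, with doublet discrimination. Sub-G0 (hypodiploid) peak taken as apoptotic cells. Mean ± SD of three independent experiments.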

[7] = test system: HL-60; assay: Cell cycle arrest in human HL60 cells assessed as accumulation at G2/M phase at 1 uM after 24 hrs using propidium iodide staining by flow cytometry; format: functional, cell-based; how it was run: as §4
[8] = test system: SW-620; assay: Growth inhibition of human SW620 cells at 10 uM by sulforhodamine B assay; format: functional; conditions: read-out: GI; how it was run: as §1
[9] = test system: HeLa; assay: Induction of apoptosis in human HeLa cells assessed as DNA ladder formation at 10 uM after 24 hrs by agarose gel electrophoresis; format: functional, cell-based; how it was run: as §3
[10] = test system: HEp-2; assay: Growth inhibition of human Hep2 cells at 10 uM by sulforhodamine B assay; format: functional; conditions: read-out: GI; how it was run: as §1
[11] = test system: HL-60; assay: Induction of apoptosis in human HL60 cells assessed as DNA ladder formation at 10 uM after 24 hrs by agarose gel electrophoresis; format: functional, cell-based; how it was run: as §3
[12] = Growth inhibition of human 502713 cells at 10 uM by sulforhodamine B assay; format: functional; conditions: read-out: GI; how it was run: as §1
[13] = test system: HL-60; assay: Cell cycle arrest in human HL60 cells assessed as accumulation at S phase at 1 uM after 24 hrs using propidium iodide staining by flow cytometry; format: functional, cell-based; how it was run: as §4
[14] = test system: HL-60; assay: Inhibition of survivin expression in human HL60 cells at 1 uM after 24 hrs by Western blotting; format: functional, cell-based; how it was run: as §2
[15] = test system: HL-60; assay: Induction of apoptosis in human HL60 cells assessed as late apoptotic cells at 1 uM after 24 hrs using Annexin V-FITC and propidium iodide staining by flow cytometry relative to control; format: functional
How it was run: (§5)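 HL-60 cells (1 x 10^5 per 1.5 mL) treated 24 h, washed twice in PBS and stained in binding buffer with annexin V-FITC and PI. Flow cytometry with FITC in FL-1 (530 nm) and PI in FL-2 (585 nm), using quadrant statistics: lower right taken as apoptotic, upper right as post-apoptotic necrotic. Representative of three independent experiments.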

[16] = test system: HL-60; assay: Induction of apoptosis in human HL60 cells assessed as increase of reactive oxygen species level at 1 uM after 24 hrs using DCFH-DA fluorescent dye based flow cytometric analysis relative to control; format: functional
How it was run: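 HL-60 cells (1 x 10^5 per 1.5 mL) treated 24 h, then loaded with 10 µM H2DCFDA for 30 min at 37 °C. Washed twice in PBS and read in FL-1 (530 nm). Percentage of DCF-positive cells determined; mean ± SD of three experiments.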

[17] = test system: HL-60; assay: Induction of apoptosis in human HL60 cells assessed as caspase3 activation using DEVD-AFC as substrate at 1 uM after 24 hrs by fluorimetry relative to control; format: functional
How it was run: (§6)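 HL-60 cells (2 x 10^6) treated 24 h, washed and lysed. Caspase-3, -8 and -9 activities in lysates measured fluorometrically with a commercial caspase fluorescent assay kit. Two independent experiments, each in duplicate.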

[18] = test system: HL-60; assay: Induction of apoptosis in human HL60 cells assessed as PARP cleavage at 1 uM after 24 hrs by Western blotting; format: functional, cell-based; how it was run: as §2
[19] = test system: HCT-15; assay: Growth inhibition of human HCT15 cells at 10 uM by sulforhodamine B assay; format: functional; conditions: read-out: GI; how it was run: as §1
[20] = test system: SiHa; assay: Induction of apoptosis in human SiHa cells assessed as DNA ladder formation at 10 uM after 24 hrs by agarose gel electrophoresis; format: functional, cell-based; how it was run: as §3
[21] = test system: HL-60; assay: Cell cycle arrest in human HL60 cells assessed as accumulation at G1 phase at 1 uM after 24 hrs using propidium iodide staining by flow cytometry; format: functional, cell-based; how it was run: as §4
[22] = test system: IMR-32; assay: Growth inhibition of human IMR32 cells at 10 uM by sulforhodamine B assay; format: functional; conditions: read-out: GI; how it was run: as §1
[23] = test system: DU-145; assay: Growth inhibition of human DU145 cells at 10 uM by sulforhodamine B assay; format: functional; conditions: read-out: GI; how it was run: as §1
[24] = test system: HL-60; assay: Induction of apoptosis in human HL60 cells assessed as non-viable necrotic cells at 1 uM after 24 hrs using Annexin V-FITC and propidium iodide staining by flow cytometry relative to control; format: functional; how it was run: as §5
[25] = test system: A549; assay: Growth inhibition of human A549 cells at 10 uM by sulforhodamine B assay; format: functional; conditions: read-out: GI; how it was run: as §1
[26] = test system: HL-60; assay: Induction of apoptosis in human HL60 cells assessed as decrease in mitochondrial membrane potential at 1 uM after 24 hrs using rhodamine 123 staining by flow cytometry; format: functional
How it was run: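 HL-60 cells (1 x 10^5 per 1.5 mL) treated 24 h, then stained with rhodamine-123 (5 µg/mL final) for 1 h. Washed, and propidium iodide (5 µg/mL) added just before reading. FL-1 fluorescence from 10,000 events; percentage of low Rh-123 cells taken as loss of membrane potential. Mean ± SD, n=3.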

[27] = test system: OVCAR-5; assay: Growth inhibition of human OVCAR5 cells at 10 uM by sulforhodamine B assay; format: functional; conditions: read-out: GI; how it was run: as §1
[28] = test system: HL-60; assay: Induction of apoptosis in human HL60 cells assessed as caspase8 activation using IETD-AFC as substrate at 1 uM after 24 hrs by fluorimetry relative to control; format: functional; how it was run: as §6
[29] = test system: HL-60; assay: Inhibition of NF-kappaB expression in human HL60 cells at 1 uM after 24 hrs by Western blotting; format: functional, cell-based; how it was run: as §2
[30] = test system: HL-60; assay: Induction of apoptosis in human HL60 cells assessed as caspase9 activation using LEHD-AMC as substrate at 1 uM after 24 hrs by fluorimetry relative to control; format: functional; how it was run: as §6
[31] = test system: HL-60; assay: Induction of apoptosis in human HL60 cells assessed as early apoptotic cells at 1 uM after 24 hrs using Annexin V-FITC and propidium iodide staining by flow cytometry relative to control; format: functional; how it was run: as §5
[32] = test system: CV-1; assay: Growth inhibition of african green monkey CV1 cells after 48 hrs by MTT assay; format: cell-based; conditions: Chlorocebus aethiops, CV-1, 48 h
[33] = Therapeutic ratio of IC50 for african green monkey CV1 cells to IC50 for human HL60 cells; format: ADME, cell-based, HL-60; conditions: CV1 cells and HL60 cells, read-out: Ratio IC50
[34] = test system: HL-60; assay: Growth inhibition of human HL60 cells after 48 hrs by MTT assay; format: functional, cell-based; conditions: HL-60, 48 h
[35] = test system: SiHa; assay: Growth inhibition of human SiHa cells after 48 hrs by MTT assay; format: functional, cell-based

| Compound | Activity [1] | inhibition of growth at 10 µM [2] [%] | inhibition of growth at 10 µM [3] [%] | inhibition [4] | Activity [5] | Activity [6] [%] | Activity [7] | inhibition of growth at 10 µM [8] [%] | Activity [9] | inhibition of growth at 10 µM [10] [%] | Activity [11] | inhibition of growth at 10 µM [12] [%] | Activity [13] | Activity [15] [%] | Activity [16] | Activity [17] | Activity [18] | inhibition of growth at 10 µM [19] [%] | Activity [20] | Activity [21] | further results |
| --- | --- | --- | --- | --- | --- | --- | --- | --- | --- | --- | --- | --- | --- | --- | --- | --- | --- | --- | --- | --- | --- |
| O=C(Nc1nc2ccc([N+](=O)[O-])cc2s1)c1cccnc1Nc1ccc(Cl)cc1Cl | inactive | 35 | 50 | inactive | Active | 25 | inactive | 61 | inactive | 14 | Active | 2 | inactive | 5 | inactive | inactive | Active | 75 | inactive | inactive | inhibition [14]: Active; inhibition of growth at 10 µM [22]: 48%; inhibition of growth at 10 µM [23]: 39%; Activity [24]: 40%; inhibition of growth at 10 µM [25]: 19%; Activity [26]: Active; inhibition of growth at 10 µM [27]: 0%; Activity [28]: inactive; inhibition [29]: inactive; Activity [30]: inactive; Activity [31]: 9% |
| COc1ccc(Nc2ncccc2C(=O)Nc2nc3ccc([N+](=O)[O-])cc3s2)cc1 | inactive | 66 | 64 | inactive | Active | 22 | inactive | 64 | inactive | 5 | Active | 59 | inactive | 3 | 44% | inactive | Active | 47 | inactive | inactive | pIC50 [32]: 5.00; selectivity ratio [33]: 14; inhibition of growth at 10 µM [22]: 55%; inhibition of growth at 10 µM [23]: 32%; Activity [24]: 14%; inhibition of growth at 10 µM [25]: 3%; pIC50 [34]: 6.15; inhibition of growth at 10 µM [27]: 52%; Activity [28]: inactive; inhibition [29]: inactive; Activity [30]: inactive; pIC50 [35]: 4.55; Activity [31]: 7% |
| CN1c2ccccc2S(=O)(=O)n2nc(-c3cccnc3Nc3ccc(Cl)cc3Cl)nc21 | inactive | 13 | 16 | inactive | Active | 20 | inactive | 62 | inactive | 0 | Active | 49 | inactive | 3 | inactive | inactive | Active | 27 | inactive | inactive | pIC50 [32]: < 4.00; inhibition [14]: Active; selectivity ratio [33]: > 156; inhibition of growth at 10 µM [22]: 47%; inhibition of growth at 10 µM [23]: 11%; Activity [24]: 13%; inhibition of growth at 10 µM [25]: 15%; pIC50 [34]: 6.19; inhibition of growth at 10 µM [27]: 23%; Activity [28]: inactive; inhibition [29]: inactive; Activity [30]: inactive; pIC50 [35]: < 4.30; Activity [31]: 7% |
| O=C(Nc1nc2ccc([N+](=O)[O-])cc2s1)c1cccnc1Nc1ccccc1 | inactive | 53 | 48 | inactive | Active | 24 | inactive | 65 | inactive | 26 | Active | 63 | inactive | 7 | 31% | inactive | Active | 66 | inactive | inactive | pIC50 [32]: 4.15; selectivity ratio [33]: 120; inhibition of growth at 10 µM [22]: 45%; inhibition of growth at 10 µM [23]: 52%; Activity [24]: 42%; inhibition of growth at 10 µM [25]: 31%; pIC50 [34]: 6.24; Activity [26]: Active; inhibition of growth at 10 µM [27]: 50%; Activity [28]: inactive; inhibition [29]: inactive; Activity [30]: inactive; pIC50 [35]: 4.55; Activity [31]: 13% |

Source: ChEMBL document CHEMBL1926589, “2-Anilinonicotinyl linked 2-aminobenzothiazoles and [1,2,4]triazolo[1,5-b] [1,2,4]benzothiadiazine conjugates as potential mitochondrial apoptotic inducers” (Bioorg Med Chem, 2011)
